Screens as filed in PubChem.
STAT3 activator – IL-6 driven STAT3 reporter potentiators, primary screen, U3A cells, luciferase, luminescence, MLSCN library; IL-6 STAT3-luciferase reporter; 100% = signal with IL-6 EC80 alone; activation (% of control), % at 5.6 µM; 190,000 compounds, 0.91% hits; AID 871, 2007;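 active = activation above the screen-wide mean of compound activation plus 3 SD, cut at about 130% in these data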;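 also: 0% = background luminescence of wells with medium and substrate only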
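System – human U3A cells carrying STAT3-luciferase construct · Probe or stimulus – Interleukin-6, 33 ng/mL · Schedule – compound 1 h, then IL-6 6 h at 37 °C · Signal – luminescence from STAT3-driven luciferase reporter · Evaluation – percent of IL-6-only median luminescence · Benchmarks – IL-6-only high control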
HSV replic up – enhancers of HSV replication in host cells, fold increase, host cell viability; HSV replication augmentation in cells; maximum fold increase; 220,000 compounds, 0.005% hits; in the data active = maximum fold increase above about 1.5; inconclusive = no clear call, values can overlap the other calls; tested in PC3 cells
STAT1 act – STAT1 signaling activators, primary screen, cell-based, HTS, luciferase reporter. NIH 3T3 STAT1-luciferase reporter, IFN-gamma, luminescence; 100% = IFN-gamma alone, no compound. activation (% of control), % at 5.5 µM. 200,000 compounds, 2.6% hits. AID 932, 2007;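 active = activation above the screen-wide mean activation plus 3 SD, cut at about 130% in these data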;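 also: raw ratio to IFN-gamma control signal so 100% means no change and 0% no light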
Cl transport mod – KCC2 cotransporter modulators, thallium flux, primary screen, cell-based, HEK293 KCC2, FluoZin-2 fluorescence, MLSMR. Solute carrier family 12 member 5 (Homo sapiens), Q9H2X9. KCC2 cells, thallium flux FluoZin-2 fluorescence. B-score of Tl+ flux slope (higher = more flux/activation; lower = inhibition) at 10 µM. 190,000 compounds, 2.2% hits. AID 1456, 2008;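 active = thallium flux slope and its plate-corrected score both differing from the plate sample mean at a set confidence after two filtering rounds, in either direction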;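 also: slope of fluorescence scaled to starting intensity during 10 to 20 s after thallium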
Target sequence (Q9H2X9 whole entry, looked up): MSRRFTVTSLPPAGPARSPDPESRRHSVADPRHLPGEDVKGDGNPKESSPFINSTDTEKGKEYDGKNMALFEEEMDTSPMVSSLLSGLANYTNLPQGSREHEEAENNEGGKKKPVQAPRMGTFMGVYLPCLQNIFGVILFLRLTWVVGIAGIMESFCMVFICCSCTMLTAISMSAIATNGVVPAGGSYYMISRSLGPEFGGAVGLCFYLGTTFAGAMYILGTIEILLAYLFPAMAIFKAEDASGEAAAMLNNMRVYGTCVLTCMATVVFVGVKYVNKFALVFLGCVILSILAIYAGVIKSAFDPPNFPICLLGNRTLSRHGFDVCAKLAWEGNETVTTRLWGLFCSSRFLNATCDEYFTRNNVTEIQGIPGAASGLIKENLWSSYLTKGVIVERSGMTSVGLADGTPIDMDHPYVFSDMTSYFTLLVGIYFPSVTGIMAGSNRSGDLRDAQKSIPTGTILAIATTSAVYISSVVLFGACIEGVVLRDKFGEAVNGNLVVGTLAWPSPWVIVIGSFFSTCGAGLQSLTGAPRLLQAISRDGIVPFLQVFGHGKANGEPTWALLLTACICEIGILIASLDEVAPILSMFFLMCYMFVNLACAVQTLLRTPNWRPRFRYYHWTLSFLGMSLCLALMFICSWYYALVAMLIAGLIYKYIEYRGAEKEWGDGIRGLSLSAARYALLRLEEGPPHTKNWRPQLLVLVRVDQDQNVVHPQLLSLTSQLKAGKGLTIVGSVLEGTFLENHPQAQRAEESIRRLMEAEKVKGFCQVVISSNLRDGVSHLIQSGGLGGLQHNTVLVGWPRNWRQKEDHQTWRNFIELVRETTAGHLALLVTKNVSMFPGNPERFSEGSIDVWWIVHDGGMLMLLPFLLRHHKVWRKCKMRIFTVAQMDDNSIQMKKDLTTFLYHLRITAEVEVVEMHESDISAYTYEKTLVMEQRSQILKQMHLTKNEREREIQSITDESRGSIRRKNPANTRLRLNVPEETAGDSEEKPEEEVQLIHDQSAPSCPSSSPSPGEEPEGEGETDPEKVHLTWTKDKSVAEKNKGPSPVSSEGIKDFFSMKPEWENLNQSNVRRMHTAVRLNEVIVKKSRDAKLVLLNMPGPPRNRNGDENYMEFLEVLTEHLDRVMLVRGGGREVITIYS
STAT1 inh-1 – STAT1 signaling inhibitors, primary screen, cell-based, HTS, luciferase reporter; NIH 3T3 STAT1-luciferase reporter, IFN-gamma, luminescence; 200,000 compounds, 0.35% hits; AID 920, 2007; inhibition, % at 5.5 µM;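 active = inhibition above a set limit, the mean inhibition across all tested compounds plus 3 SD, cut at about 34% in these data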;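 also: 0% = IFN-gamma with DMSO and 100% = IFN-gamma with 300 µM nifuroxazide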
STAT3 blocker – IL-6 driven STAT3 reporter inhibitors, primary screen, U3A cells, luciferase, luminescence, MLSCN library | AID 862, 2007 | IL-6 STAT3-luciferase reporter; host cell line lacks STAT1 | 190,000 compounds, 0.89% hits | inhibition, % at 5.5 µM;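 active = inhibition above the mean inhibition across all screened compounds plus 3 SD, cut at about 44% in these data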;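 also: 0% = DMSO only wells and 100% = 100 µM nifuroxazide control wells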
STAT1 inh-2 – STAT1 signaling inhibitors, confirmation, cell-based, HTS, luciferase reporter. shares compounds with STAT1 inh-1. NIH 3T3 STAT1-luciferase reporter, IFN-gamma, luminescence. inhibition, % at 5.5 µM. 200 compounds, 55% hits;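 active = triplicate mean inhibition exceeding the hit cutoff computed for the primary STAT1 screen, cut at about 35% in these data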;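 also: 0% = DMSO with IFN-gamma and 100% = 300 µM nifuroxazide with IFN-gamma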
NFkB inh STAT1ct – NF-kB reporter inhibitors, TNF-alpha stimulated, counter-screen for STAT1 inhibitor project, cell-based, HEK293T, luciferase luminescence | shares compounds with STAT1 inh-1 | TNF-alpha induced | inhibition, % at 5.7 µM | 200 compounds, 30% hits;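 active = inhibition above the mean of solvent-only control wells plus 3 SD of those wells, cut at about 15% in these data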;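 also: 0% = DMSO with TNF-alpha and 100% = MG-132 control with TNF-alpha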
STAT3 inh 2 – STAT3 reporter inhibition by STAT1 hits, counter-screen for STAT1 inhibitor project, U3A cells, luciferase, luminescence, triplicate; shares compounds with STAT1 inh-1; IL-6 STAT3 luciferase reporter; cells lacking STAT1; inhibition, % at 5.7 µM; 200 compounds, 20% hits; AID 1310, 2008;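 active = inhibition above the mean of solvent-only control wells plus 3 SD, set per campaign, cut at about 25% in these data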;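 also: 0% = IL-6 plus DMSO and 100% = IL-6 plus nifuroxazide control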
KCC2 sec1 – KCC2 modulators in sodium-free buffer, confirmation, cell-based, HEK293 KCC2, thallium flux, secondary assay; shares compounds with Cl transport mod; FluoZin2 fluorescence; stronger effect = higher value; normalised thallium flux (F/F0 slope) at 10 µM; 3,700 compounds, 15% hits; AID 1713, 2009;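 active = thallium flux slope above the same plate's solvent-only control mean plus 3 SD; inconclusive = the two replicate wells disagree; inactive = no significant difference from solvent-only control wells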
KCC2 bumet counter – thallium flux persisting under bumetanide in KCC2 cells, confirmation, counter-screen for KCC2 modulator project, cell-based, HEK293 KCC2, FluoZin2, secondary assay 3. shares compounds with Cl transport mod. HEK293-KCC2 + bumetanide/ouabain; stronger effect = higher value. normalized thallium flux at 10 µM. 3,700 compounds, 49% hits;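 active = thallium entry rate above the same plate's blocked-transporter control wells by more than 3 SD; inconclusive = the two repeat wells disagree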;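 also: raw slope of fluorescence over initial fluorescence between 10 and 20 s after thallium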
KCC2 secondary2 – KCC2 modulators without ouabain present, confirmation, cell-based, HEK293 KCC2, thallium flux, FluoZin2, secondary assay 2 | thallium flux FluoZin2 fluorescence; actives lie on both sides; F/F0 rise rate, 10–20 s post-thallium | normalized thallium flux at 10 µM | 3,700 compounds, 23% hits | shares compounds with Cl transport mod;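 active = thallium flux slope more than 3 SD above or below the plate's solvent-only control mean, mostly below; inconclusive = the two repeat wells disagreed; inactive = no significant shift from solvent-only controls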;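 also: raw slope with 0.1% DMSO as baseline and bumetanide as block control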
HEK293 Tl flux – thallium flux modulation in parental HEK cells, confirmation, counter-screen for KCC2 modulator project, cell-based, counterscreen 1 | shares compounds with Cl transport mod | HEK293 parental cells, thallium flux FluoZin2, ouabain; baseline-ratio fluorescence slope, 10–20 s after thallium | thallium flux rate (normalised fluorescence) at 10 µM | 3,700 compounds, 46% hits | AID 1716, 2009;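 active = thallium flux rate significantly above the same plate's solvent-only control wells, beyond their mean plus 3 SD; inconclusive = the two replicate wells gave conflicting results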
KCC2 ouabain – KCC2 inhibitors and activators, ouabain retest, confirmation, HEK-KCC2 cells | shares compounds with Cl transport mod | AID 1717, 2009 | HEK293-KCC2, thallium flux FluoZin2 fluorescence; bidirectional: low = inhibitor, high = activator | 3,700 compounds, 48% hits | raw Tl+ flux slope (below DMSO = inhibition, above = activation) at 10 µM;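 active = thallium flux slope beyond 3 SD from same-plate DMSO control mean in most replicates, usually higher, sometimes lower; inconclusive = repeat tests gave conflicting results; inactive = no significant difference from controls in most replicates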;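 also: slope of initial-normalized fluorescence between seconds 10 and 20 after thallium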
HEK293 Tl flux2 – native HEK Tl+ uptake effects, second counter-screen – HEK cells, counterscreen 2, counter-screen for KCC2 modulator project, confirmation; shares compounds with Cl transport mod; HEK293 parental, thallium flux FluoZin-2 fluorescence slope; thallium flux slope at 10 µM; 3,700 compounds, 33% hits; AID 1718, 2009;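 active = thallium flux slope above the same plate's solvent-control mean plus 3 SD in both duplicate wells; inconclusive = duplicate wells that disagreed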;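 also: run without ouabain in cells lacking the KCC2 cotransporter; slope of fluorescence scaled to its starting value between 10 and 20 s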
* marks the source's active call; other numbers are inactive results; i = inactive; ? = inconclusive; / = no result shown. Shown are actives, neighbours in structure and some others; about 5.5% of the full set was active somewhere.

SMILES | STAT3 activator | HSV replic up | STAT1 act | Cl transport mod | STAT1 inh-1 | STAT3 blocker | STAT1 inh-2 | NFkB inh STAT1ct | STAT3 inh 2 | others
COc1ccc2c(Cl)c(C(=O)NCC3CCCO3)sc2c1Cl (stereo unspecified) | 96.1 | i | 109.4 | -0.6 | -7.4 | 2.5 | / | / | /
CCNc1sc(C(=O)c2cccs2)c(N)c1-c1nc2ccccc2s1 | 116.0 | i | 105.2 | / | -5.7 | -14.2 | / | / | /
O=C(c1cccc([N+](=O)[O-])c1)N1CCCN(C(=O)c2cccc([N+](=O)[O-])c2)CC1 | 97.7 | i | 97.0 | -0.454 | 3.3 | 1.2 | / | / | /
CCOC(=O)C(=CNc1ccc(NC2=NCC(C)S2)cc1)C(=O)OCC (stereo unspecified) | 90.1 | i | 45.9 | -2.51 | 59.9* | 14.8 | 58.6* | 38.4* | 20.7
CN(C(=O)CC(=O)Nc1ccc(Cl)c(Cl)c1)c1ccccc1 | 100.7 | i | 102.1 | -0.922 | -3.3 | 0.4 | / | / | /
CC1C(=O)NN=C1C(=O)N/N=C\C(Br)=C\c1ccccc1 (stereo unspecified) | 91.9 | i | 24.1 | -0.641 | 81.3* | 16.6 | 40.5* | 2.9 | -22.8
N#CC(C#N)=C(Nc1ccc(F)cc1)SCc1cccc(Br)c1 | 71.9 | i | 64.5 | -3.69* | 39.4* | 33.3 | 52.5* | 15.5* | 43.4* | KCC2 sec1=0.00654;KCC2 bumet counter=?;KCC2 secondary2=?;HEK293 Tl flux=0.00963*;KCC2 ouabain=0.0146*;HEK293 Tl flux2=0.0106
Cc1nc2ncccn2c1-c1csc(Nc2ccc(O)cc2)n1 | 77.3 | i | 57.1 | -1.69 | 45.1* | 30.3 | 42.5* | 8.7 | 32.4*
Cc1ccc2sc(-c3ccc(NC(=O)/C=C\C(=O)O)cc3)nc2c1 | 85.5 | i | 59.3 | 1.2 | 43.0* | 19.3 | -91.2 | -36.3 | -20.6
C=CCOC(=O)C1=C[C@H](c2ccc(Br)cc2)[C@@H](CCCO)[C@H](OCC)O1 | / | i | 65.4 | -1.08 | 38.4* | / | 20.8 | -6.6 | 0.5
Cn1c(-c2ccccc2)c(C(=O)CCl)c2ccccc21 | 97.7 | i | 65.0 | -3.94* | 36.6* | 9.4 | 35.8* | 39.5* | 6.8 | KCC2 sec1=0.00912;KCC2 bumet counter=0.00422;KCC2 secondary2=0.0307;HEK293 Tl flux=0.00507*;KCC2 ouabain=0.0158*;HEK293 Tl flux2=0.00911*
CC(=O)CCc1c(C)[nH]c2ccccc2c1=O | 97.6 | i | 104.0 | 0.883 | -4.3 | 6.2 | / | / | /
C=CCc1c(C)nc(N)[nH]c1=O | 103.9 | i | 98.0 | -1.06 | 2.4 | -0.9 | / | / | /
O=C(N/N=C/c1cccc(Oc2ccccc2)c1)c1cc[n+]([O-])cc1 | 95.3 | i | 105.0 | 0.0976 | -9.0 | 10.3 | / | / | /
COc1ccc(OC)c(NC(=O)c2ccc(CSc3nnc(C)s3)cc2)c1 | 81.3 | i | 94.5 | 0.0211 | 4.5 | 26.9 | / | / | /
O=C(c1cc2ccccc2oc1=O)N1CCN(Cc2ccc3c(c2)OCO3)CC1 | 95.9 | i | 102.9 | / | -3.2 | 10.6 | / | / | /
O=C(CSc1nc2c(c(=O)n1-c1ccccc1)SCC2)N1CCN(c2ccccc2)CC1 | 89.1 | i | 58.7 | -7.56* | 44.8* | 13.6 | 53.0* | 15.7* | 15.7 | KCC2 sec1=0.00672;KCC2 bumet counter=0.00609;KCC2 secondary2=0.0315;HEK293 Tl flux=0.00693;KCC2 ouabain=0.0116*;HEK293 Tl flux2=?
O=C(O)C1Cc2[nH]cnc2C(c2cccc([N+](=O)[O-])c2)N1 (stereo unspecified) | 106.2 | i | 106.0 | 0.496 | -6.7 | -1.2 | / | / | /
Cc1ccc2[nH]c3c(N4CCN(Cc5ccccc5)CC4)ncnc3c2c1 | 79.1 | i | 67.0 | / | 36.3* | 30.5 | 40.0* | 8.9 | 16.1 | KCC2 sec1=0.00641;KCC2 bumet counter=0.00498;KCC2 secondary2=0.0223*;HEK293 Tl flux=0.00756;KCC2 ouabain=?;HEK293 Tl flux2=0.0112
